Experimental data: ChEMBL document CHEMBL1275425, “Mechanism of inhibition of human immunodeficiency virus type 1 reverse transcriptase by a stavudine analogue, 4'-ethynyl stavudine triphosphate” (Antimicrob Agents Chemother, 2008)

Key:
[1] = tested on: Human immunodeficiency virus type 1 reverse transcriptase (Human immunodeficiency virus 1), Q72547 [M184V]; assay: Ratio of Kpol/Kd for RNA-dependent DNA polymerase activity of HIV 1 reverse transcriptase M184V mutant assessed as incorporation of 4-EdTMP by burst assay using RNA/DNA Primer/Template combination
Method in brief: (§1)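 Single-turnover rapid-quench at 25°C in Tris-HCl pH 7.8/NaCl/MgSO4 buffer, with enzyme in excess: 250 nM wild-type or M184V RT and 50 nM 5′-32P-labeled DNA/DNA or DNA/RNA primer/template. The incoming nucleotide concentration was varied. Products were resolved by urea-PAGE and phosphorimaged. First-phase rates were fitted to kobs = kpol[S]/(Kd+[S]), and efficiency was taken as kpol/Kd.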

[2] = tested on: Human immunodeficiency virus type 1 reverse transcriptase (Human immunodeficiency virus 1), Q72547 [M184V]; assay: (§2) Selectivity index, ratio of Kpol/Kd for DNA-dependent DNA polymerase activity of HIV 1 reverse transcriptase M184V mutant assessed as incorporation of dTMP to Kpol/Kd for DNA-dependent DNA polymerase activity of HIV 1 reverse transcriptase reverse transcriptase M184V mutant assessed as incorporation of Ed4TMP
Method in brief: (§3)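 Selectivity factor: the single-turnover incorporation efficiency (kpol/Kd) for dTTP divided by that for the analogue triphosphate. Both used the same RT (wild type or M184V) and the same primer/template, DNA/DNA or DNA/RNA. Kd and kpol came from hyperbolic fits of first-phase rates against nucleotide concentration, with 250 nM RT over 50 nM labeled P/T at 25°C.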

[3] = target: Human immunodeficiency virus type 1 reverse transcriptase (Human immunodeficiency virus 1) (UniProt Q72547); assay: Selectivity index, ratio of Kpol/Kd for DNA-dependent DNA polymerase activity of HIV 1 reverse transcriptase assessed as incorporation of dTMP to Kpol/Kd for DNA-dependent DNA polymerase activity of HIV 1 reverse transcriptase reverse transcriptase assessed as incorporation of Ed4TMP; method in brief: as §3
[4] = target: Human immunodeficiency virus type 1 reverse transcriptase (Human immunodeficiency virus 1) (UniProt Q72547); assay: Ratio of Kpol/Kd for DNA-dependent DNA polymerase activity of HIV 1 reverse transcriptase assessed as incorporation of 4-EdTMP by burst assay using DNA/DNA Primer/Template combination; method in brief: as §1
[5] = target: Human immunodeficiency virus type 1 reverse transcriptase (Human immunodeficiency virus 1) (UniProt Q72547); assay: Activity of DNA-dependent DNA polymerase activity of HIV 1 reverse transcriptase assessed as incorporation of 4-EdTMP by burst assay using DNA/DNA Primer/Template combination
Method in brief: (§4)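 Purified HIV-1 RT (wild type or M184V built by site-directed mutagenesis) was preincubated with a 5′-32P-labeled primer annealed to a DNA or RNA template. It was rapidly mixed in a quench-flow at 25°C in 50 mM Tris-HCl pH 7.8 with 50 mM NaCl and MgSO4. Final: 300 nM P/T, 100 nM enzyme, 1 mM nucleotide. Reactions were EDTA-quenched at set times, run on urea-PAGE and phosphorimaged, then fitted to the burst equation.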

[6] = target: Human immunodeficiency virus type 1 reverse transcriptase (Human immunodeficiency virus 1) (UniProt Q72547); assay: Activity of RNA-dependent DNA polymerase activity of HIV 1 reverse transcriptase assessed as incorporation of 4-EdTMP by burst assay using RNA/DNA Primer/Template combination; method in brief: as §4
[7] = target: T1, Human immunodeficiency virus type 1 reverse transcriptase (Human immunodeficiency virus 1, UniProt Q72547); assay: Inhibition of DNA-dependent DNA polymerase activity of HIV 1 reverse transcriptase assessed as incorporation of 4-EdTMP by burst assay using DNA/DNA Primer/Template combination
Method in brief: (§5)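 Rapid chemical quench-flow at 25°C in 50 mM Tris-HCl pH 7.8, 50 mM NaCl. Wt or M184V HIV-1 RT (100 nM final) was preincubated with 5′-32P-labelled primer/template (300 nM final; DNA/DNA or DNA/RNA). It was mixed with buffer containing 20 mM MgSO4 (pre-mixing) and 2 mM nucleotide triphosphate (pre-mixing). Reactions were quenched at set times with 0.5 M EDTA and products resolved by urea-PAGE with phosphorimaging. Data were fitted to the burst equation.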

[8] = target: Human immunodeficiency virus type 1 reverse transcriptase (Human immunodeficiency virus 1) (UniProt Q72547); assay: Ratio of Kpol/Kd for RNA-dependent DNA polymerase activity of HIV 1 reverse transcriptase assessed as incorporation of 4-EdTMP by burst assay using RNA/DNA Primer/Template combination; method in brief: as §1
[9] = tested on: Human immunodeficiency virus type 1 reverse transcriptase (Human immunodeficiency virus 1), Q72547 [M184V]; assay: Activity of RNA-dependent DNA polymerase activity of HIV 1 reverse transcriptase M184V mutant assessed as incorporation of 4-EdTMP by burst assay using RNA/DNA Primer/Template combination; method in brief: as §4
[10] = tested on: Human immunodeficiency virus type 1 reverse transcriptase (Human immunodeficiency virus 1), Q72547 [M184V]; assay: Activity of DNA-dependent DNA polymerase activity of HIV 1 reverse transcriptase M184V mutant assessed as incorporation of 4-EdTMP by burst assay using DNA/DNA Primer/Template combination; method in brief: as §4
[11] = target: T2, Human immunodeficiency virus type 1 reverse transcriptase (Human immunodeficiency virus 1, UniProt Q72547, M184V); assay: Inhibition of DNA-dependent DNA polymerase activity of HIV 1 reverse transcriptase M184V mutant assessed as incorporation of 4-EdTMP by burst assay using DNA/DNA Primer/Template combination
[12] = target: Human immunodeficiency virus type 1 reverse transcriptase (Human immunodeficiency virus 1) (UniProt Q72547); assay: Selectivity index, ratio of Kpol/Kd for RNA-dependent DNA polymerase activity of HIV 1 reverse transcriptase assessed as incorporation of dTMP to Kpol/Kd for RNA-dependent DNA polymerase activity of HIV 1 reverse transcriptase reverse transcriptase assessed as incorporation of Ed4TMP; method in brief: as §3
[13] = tested on: Human immunodeficiency virus type 1 reverse transcriptase (Human immunodeficiency virus 1), Q72547 [M184V]; assay: Ratio of Kpol/Kd for DNA-dependent DNA polymerase activity of HIV 1 reverse transcriptase M184V mutant assessed as incorporation of 4-EdTMP by burst assay using DNA/DNA Primer/Template combination; method in brief: as §1
[14] = target: T2, Human immunodeficiency virus type 1 reverse transcriptase; assay: Inhibition of RNA-dependent DNA polymerase activity of HIV 1 reverse transcriptase M184V mutant assessed as incorporation of 4-EdTMP by single-turnover assay using RNA/DNA Primer/Template combination
[15] = target: T1, Human immunodeficiency virus type 1 reverse transcriptase; assay: Inhibition of RNA-dependent DNA polymerase activity of HIV 1 reverse transcriptase assessed as incorporation of 4-EdTMP by burst assay using RNA/DNA Primer/Template combination; method in brief: as §5
[16] = tested on: Human immunodeficiency virus type 1 reverse transcriptase (Human immunodeficiency virus 1), Q72547 [M184V]; assay: as §2, with “RNA-dependent” for “DNA-dependent”; method in brief: as §3
[17] = target: Human immunodeficiency virus type 1 reverse transcriptase (Human immunodeficiency virus 1) (UniProt Q72547); assay: Activity of DNA-dependent DNA polymerase activity of HIV 1 reverse transcriptase assessed as incorporation of dTMP by burst assay using DNA/DNA Primer/Template combination; method in brief: as §4
[18] = target: T2, Human immunodeficiency virus type 1 reverse transcriptase; assay: Inhibition of RNA-dependent DNA polymerase activity of HIV 1 reverse transcriptase M184V mutant assessed as incorporation of dTMP by burst assay using RNA/DNA Primer/Template combination
Method in brief: (§6)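 Pre-steady-state burst assay by rapid chemical quench at 25°C. Wild-type or M184V HIV-1 RT was preincubated with 5′-32P-labelled primer annealed to a DNA or RNA template. Final conditions were 100 nM enzyme, 300 nM P/T, and 1 mM nucleotide in 50 mM Tris-HCl pH 7.8 with 50 mM NaCl and MgSO4. Reactions were quenched with EDTA and products resolved by urea-PAGE with phosphorimaging. Data were fitted to the burst equation to give amplitude, kob and kss.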

[19] = target: Human immunodeficiency virus type 1 reverse transcriptase (Human immunodeficiency virus 1) (UniProt Q72547); assay: Ratio of Kpol/Kd for DNA-dependent DNA polymerase activity of HIV 1 reverse transcriptase assessed as incorporation of dTMP by burst assay using DNA/DNA Primer/Template combination
Method in brief: (§7)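 Single-turnover rapid-quench assay at 25°C, Tris-HCl pH 7.8 and NaCl. Enzyme (250 nM wild-type or M184V RT) was in excess over 5′-32P-labelled DNA/DNA or DNA/RNA P/T (50 nM), with the nucleotide triphosphate concentration varied. First-phase observed rates were fitted to kobs = kpol[S]/(Kd + [S]) to obtain Kd and kpol. Incorporation efficiency was taken as kpol/Kd.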

[20] = target: Human immunodeficiency virus type 1 reverse transcriptase (Human immunodeficiency virus 1) (UniProt Q72547); assay: Activity of RNA-dependent DNA polymerase activity of HIV 1 reverse transcriptase assessed as incorporation of dTMP by burst assay using RNA/DNA Primer/Template combination; method in brief: as §4
[21] = tested on: Human immunodeficiency virus type 1 reverse transcriptase (Human immunodeficiency virus 1), Q72547 [M184V]; assay: Ratio of Kpol/Kd for RNA-dependent DNA polymerase activity of HIV 1 reverse transcriptase M184V mutant assessed as incorporation of dTMP by burst assay using RNA/DNA Primer/Template combination; method in brief: as §7
[22] = tested on: Human immunodeficiency virus type 1 reverse transcriptase (Human immunodeficiency virus 1), Q72547 [M184V]; assay: Activity of DNA-dependent DNA polymerase activity of HIV 1 reverse transcriptase M184V mutant assessed as incorporation of dTMP by burst assay using DNA/DNA Primer/Template combination; method in brief: as §4
[23] = target: T1, Human immunodeficiency virus type 1 reverse transcriptase; assay: Inhibition of RNA-dependent DNA polymerase activity of HIV 1 reverse transcriptase assessed as incorporation of dTMP by burst assay using RNA/DNA Primer/Template combination; method in brief: as §6
[24] = target: T2, Human immunodeficiency virus type 1 reverse transcriptase; assay: Inhibition of DNA-dependent DNA polymerase activity of HIV 1 reverse transcriptase M184V mutant assessed as incorporation of dTMP by burst assay using DNA/DNA Primer/Template combination; method in brief: as §6
[25] = target: T1, Human immunodeficiency virus type 1 reverse transcriptase; assay: Inhibition of DNA-dependent DNA polymerase activity of HIV 1 reverse transcriptase assessed as incorporation of dTMP by burst assay using DNA/DNA Primer/Template combination; method in brief: as §6
[26] = tested on: Human immunodeficiency virus type 1 reverse transcriptase (Human immunodeficiency virus 1), Q72547 [M184V]; assay: Activity of RNA-dependent DNA polymerase activity of HIV 1 reverse transcriptase M184V mutant assessed as incorporation of dTMP by burst assay using RNA/DNA Primer/Template combination; method in brief: as §6
[27] = target: Human immunodeficiency virus type 1 reverse transcriptase (Human immunodeficiency virus 1) (UniProt Q72547); assay: Ratio of Kpol/Kd for RNA-dependent DNA polymerase activity of HIV 1 reverse transcriptase assessed as incorporation of dTMP by burst assay using RNA/DNA Primer/Template combination; method in brief: as §7
[28] = tested on: Human immunodeficiency virus type 1 reverse transcriptase (Human immunodeficiency virus 1), Q72547 [M184V]; assay: Ratio of Kpol/Kd for DNA-dependent DNA polymerase activity of HIV 1 reverse transcriptase M184V mutant assessed as incorporation of dTMP by burst assay using DNA/DNA Primer/Template combination; method in brief: as §7
[29] = target: T1, Human immunodeficiency virus type 1 reverse transcriptase; assay: Inhibition of RNA-dependent DNA polymerase activity of HIV 1 reverse transcriptase assessed as incorporation of d4TMP by burst assay using RNA/DNA Primer/Template combination
[30] = target: T1, Human immunodeficiency virus type 1 reverse transcriptase; assay: Inhibition of DNA-dependent DNA polymerase activity of HIV 1 reverse transcriptase assessed as incorporation of d4TMP by burst assay using DNA/DNA Primer/Template combination
[31] = target: T2, Human immunodeficiency virus type 1 reverse transcriptase; assay: Inhibition of DNA-dependent DNA polymerase activity of HIV 1 reverse transcriptase M184V mutant assessed as incorporation of d4TMP by burst assay using DNA/DNA Primer/Template combination
[32] = target: T2, Human immunodeficiency virus type 1 reverse transcriptase; assay: Inhibition of RNA-dependent DNA polymerase activity of HIV 1 reverse transcriptase M184V mutant assessed as incorporation of d4TMP by burst assay using RNA/DNA Primer/Template combination

Compound: C#C[C@@]1(COP(=O)(O)OP(=O)(O)OP(=O)(O)O)C=C[C@H](n2cc(C)c(=O)[nH]c2=O)O1
- Ratio [1]: 0.22 µM⁻¹ s⁻¹
- Ratio [2]: 2.8
- Ratio [3]: 1.9
- Ratio [4]: 0.77 µM⁻¹ s⁻¹
- Activity [5]: 12.1 s⁻¹
- Activity [6]: 11.7 s⁻¹
- Kd [7]: 15.8 µM
- Ratio [8]: 1 µM⁻¹ s⁻¹
- Activity [9]: 9.7 s⁻¹
- Activity [10]: 18.9 s⁻¹
- Kd [11]: 168 µM
- Ratio [12]: 0.97
- Ratio [13]: 0.11 µM⁻¹ s⁻¹
- Kd [14]: 43.4 µM
- Kd [15]: 11.4 µM
- Ratio [16]: 1.3

Compound: Cc1cn([C@H]2C[C@H](O)[C@@H](COP(=O)(O)OP(=O)(O)OP(=O)(O)O)O2)c(=O)[nH]c1=O [DEOXYTHYMIDINE_TRIPHOSPHATE]
- Activity [17]: 22.6 s⁻¹
- Kd [18]: 144 µM
- Ratio [19]: 1.47 µM⁻¹ s⁻¹
- Activity [20]: 65 s⁻¹
- Ratio [21]: 0.29 µM⁻¹ s⁻¹
- Activity [22]: 22.4 s⁻¹
- Kd [23]: 67.1 µM
- Kd [24]: 73.2 µM
- Kd [25]: 15.4 µM
- Activity [26]: 41.7 s⁻¹
- Ratio [27]: 0.97 µM⁻¹ s⁻¹
- Ratio [28]: 0.31 µM⁻¹ s⁻¹

Compound: Cc1cn([C@H]2C=C[C@@H](COP(=O)(O)OP(=O)(O)OP(=O)(O)O)O2)c(=O)[nH]c1=O [STAVUDINE TRIPHOSPHATE]
- Kd [29]: 40.8 µM
- Kd [30]: 48 µM
- Kd [31]: 605 µM
- Kd [32]: 232 µM
